This is an account of results in PMC4846470 (Psychopharmacology, 2016).

Structures are written as SMILES. “Also recorded” adds a separate entry of the source.

For data set [1], the system named is Male ND4 Swiss–Webster mice. As to the kind of experiment: Locomotor activity. The class given is in vivo. The conditions noted are these: for Time of peak (maximal) locomotor depression after injection: active doses.
Data set [2] has as its target human recombinant CB1 receptors (Homo sapiens, UniProt P21554). As to the kind of experiment: Radioligand binding to human recombinant CB1 receptors in CHO cell membranes.
In data set [3] the target is human CB1 cannabinoid receptors (Homo sapiens, UniProt P21554). As to the kind of experiment: Gi agonist effect: cAMP functional assay in CHO cells expressing CB1. As to conditions: for Emax: CHO, read-out: Maximum Effect (%). The format is cell-based.
Sequence of human CB1 cannabinoid receptors (P21554 whole entry): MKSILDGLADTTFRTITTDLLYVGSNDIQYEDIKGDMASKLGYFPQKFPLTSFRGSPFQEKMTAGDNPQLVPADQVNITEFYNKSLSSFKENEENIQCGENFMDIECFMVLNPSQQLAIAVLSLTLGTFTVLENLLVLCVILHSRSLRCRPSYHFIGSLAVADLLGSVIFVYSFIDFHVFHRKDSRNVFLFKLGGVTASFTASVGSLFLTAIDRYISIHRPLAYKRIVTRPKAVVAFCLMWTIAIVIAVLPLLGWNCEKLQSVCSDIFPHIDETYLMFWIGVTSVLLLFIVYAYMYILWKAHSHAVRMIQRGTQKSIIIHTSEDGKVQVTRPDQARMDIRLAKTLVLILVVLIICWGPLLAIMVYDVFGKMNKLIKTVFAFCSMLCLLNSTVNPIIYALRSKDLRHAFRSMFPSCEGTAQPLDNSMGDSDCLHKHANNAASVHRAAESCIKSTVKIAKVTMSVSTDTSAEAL
Data set [4] deals with Male Sprague-Dawley rats. As to the kind of experiment: Drug discrimination in rats trained to discriminate Δ^9-THC. As to conditions: for Effect on rate of responding: cannabinoids at doses which substituted; for Substitution for the discriminative stimulus effects of Δ^9-THC: full substitution defined as ≥80% drug-appropriate responding. The format is in vivo. In short, it runs like this:
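Vehicle: ethanol/Cremophor EL/0.9% saline 1:1:18. In tests both levers paid and data ran to first reinforcer or 20 min. Six rats per compound got all doses. Pretreatment was at locomotor peak-depression time. Rate was responses/time to first reinforcer.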

Sequence of human recombinant CB1 receptors (P21554 whole entry): as above

`CCCCCn1nc(C(=O)NC(C(N)=O)C(C)(C)C)c2ccccc21` (stereo not drawn) [ADB-PINACA, N-[1-(aminocarbonyl)-2,2-dimethylpropyl]-1-pentyl-1H-indazole-3-carboxamide]: the “Time of peak (maximal) locomotor depression after injection” value (shortened to “Time of peak”) in data set [1] (mice, i.p.) was 20 min. Also, in data set [2], the inhibition constant (Ki) – broadly, the dissociation constant of the complex between target and ligand, obtained from inhibition or displacement – is 0.59 nM. In data set [3], the response was half-maximal at 0.024 nM (EC50) and the Emax amounted to 99.6%.
Consider `CCCCCn1cc(C(=O)NC(C(N)=O)C(C)(C)C)c2ccccc21` (stereo not drawn) [ADBICA, N-(1-amino-3,3-dimethyl-1-oxobutan-2-yl)-1-pentyl-1H-indole-3-carboxamide], for which the “Time of peak” value in data set [1] (mice, i.p.) is at most 20 min. For the same molecule, the inhibition constant Ki in data set [2] was determined as 1.3 nM. Moreover, in data set [3], the EC50 – broadly, the concentration at which the effect is half-maximal – amounted to 0.38 nM and the Emax is 97.4%.
On to `CCCCCn1cc(C(=O)c2ccc(C)c3ccccc23)c2ccccc21` [JWH-122, (4-methyl-1-naphthalenyl)(1-pentyl-1H-indol-3-yl)-methanone], for which the Ki in data set [2] came out at 3.35 nM. For the same molecule, in data set [3], the EC50 came out at 2.8 nM and the Emax was found to be 102%.
Regarding `CCCCCn1cc(C(=O)c2ccc(CC)c3ccccc23)c2ccccc21` [JWH-210, (4-ethyl-1-naphthalenyl)(1-pentyl-1H-indol-3-yl)-methanone], in data set [1] (8 h following 10 mg/kg i.p.), the “Mice with tremors upon handling” value is on record as 6 of 8. For the same molecule, the Ki in data set [2] was 1.01 nM. Moreover, in data set [4] (THC-trained rats), the “Effect on rate of responding” value is “modest depression of rate of responding”. In addition, in data set [3], the EC50 came out at 111 nM and the Emax was determined as 98.2%.
On to `CNC(C)Cc1ccc2c(c1)OCO2` (stereo not drawn) [MDMA, 3,4-Methylenedioxy-methamphetamine], for which the “Maximum THC-appropriate responding” value in data set [4] (THC-trained rats, following 1.5 mg/kg, negative control) was found to be 11%. In addition, in data set [4] (THC-trained rats), the “Effect on rate of responding” value is reported as “dose-dependently depressed rate of responding” and the “Substitution for the discriminative stimulus effects of Δ^9-THC” value is given as “did not substitute; also recorded: failed to substitute”. Moreover, the “Rats that failed to complete the first fixed ratio” value in data set [4] (following 3 mg/kg, n=9) is reported as 6 of 9.
In the case of `CCCCCn1cc(C(=O)c2ccc(OC)cc2)c2ccccc21` [RCS-4, (4-methoxyphenyl)(1-pentyl-1H-indol-3-yl)methanone], the Ki in data set [2] amounted to 22.5 nM. For the same molecule, in data set [4] (THC-trained rats), the “Effect on rate of responding” value is recorded as “modest depression of rate of responding” and the “Substitution for the discriminative stimulus effects of Δ^9-THC” value is “full substitution”. Moreover, in data set [3], the EC50 turned out to be 20 nM and the Emax amounted to 101%.
For `O=C(c1cccc2ccccc12)c1nn(CCCCCF)c2ccccc12` [THJ-2201, (1-(5-fluoropentyl)-1H-indazol-3-yl)(naphthalen-1-yl)methanone], in data set [3], the midpoint of the response, the EC50, lay at 0.64 nM and the Emax came out at 96.6%.
For `CCCCCc1cc(O)c2c(c1)OC(C)(C)[C@@H]1CCC(C)=C[C@@H]21` [Δ^9-THC, Δ^9-Tetrahydrocannabinol, reference compound], in data set [1] (mice, i.p.), the “Time of peak” value lay within 30 to 60 min. Also, the “ED50 Locomotor Activity (locomotor depressant effects)” value in data set [1] (mice, i.p., dose producing 1/2 maximal depression, mean with 95% confidence interval) was 12.99 (2.51 to 67.21) mg/kg. Further, the “ED50 Drug Discrimination (discriminative stimulus effects)” value in data set [4] (THC-trained rats, i.p., mean with 95% confidence interval) was 1.15 (0.21 to 6.27) mg/kg.
